# In ChEMBL document CHEMBL4145481, “Synthesis and biological evaluation of novel bavachinin analogs as anticancer agents” (Eur J Med Chem, 2018):
# The source made the active and inactive calls. No cut-off for these calls is given here.
# What was measured:
# MCF7 [1] = assay: Cytotoxicity against human MCF7 cells assessed as growth inhibition at 50 uM after 48 hrs by SRB assay relative to control; assay type: functional; settings: MCF7, 48 h, read-out: GI
# Method in brief: (§1)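 SRB growth-inhibition run in RPMI-1640/10% FBS at 37°C, 5% CO₂. Cell lines were seeded (PC-3 7000, MCF-7 8000, A549 7500, HCT-116 7000/well) and attached 24 h. The treatment series included 50 μM, with 48 h exposure. Cells were cold-TCA fixed and stained with 0.4% SRB. Dye was solubilized in 10 mM Tris pH 10.4 and read at 540 nm against untreated control.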
# HCT-116 [2] = assay: Cytotoxicity against human HCT116 cells assessed as growth inhibition after 48 hrs by SRB assay; assay type: functional, cell-based; settings: HCT-116, 48 h
# Method in brief: (§2)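 Cells were grown in RPMI-1640 with 10% FBS and penicillin/streptomycin at 37°C, 5% CO₂. Seeding was PC-3 7000, MCF-7 8000, A549 7500 and HCT-116 7000 cells/well, with 24 h attachment. Cells were exposed to 1, 5, 10, 30 and 50 μM for 48 h, with a 5-fluorouracil reference. Cells were TCA-fixed (1 h, 4°C) and stained with 0.4% SRB. Bound dye was dissolved in 10 mM Tris pH 10.4 and read at 540 nm. IC50 came from the concentration-response.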
# A549 [3] = assay: Cytotoxicity against human A549 cells assessed as growth inhibition at 50 uM after 48 hrs by SRB assay relative to control; assay type: functional; settings: A549, 48 h, read-out: GI; method in brief: as §1
# A549 [4] = assay: Cytotoxicity against human A549 cells assessed as growth inhibition after 48 hrs by SRB assay; assay type: functional, cell-based; settings: A549, 48 h; method in brief: as §2
# HCT-116 [5] = assay: Cytotoxicity against human HCT116 cells assessed as growth inhibition at 50 uM after 48 hrs by SRB assay relative to control; assay type: functional; settings: HCT-116, 48 h, read-out: GI; method in brief: as §1
# HCT-116 [6] = assay: Anticlonogenic activity against human HCT116 cells incubated for 24 hrs measured up to 14 days by crystal violet staining-based assay; assay type: functional, cell-based
# Method in brief: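 HCT-116 cells (8x10^4/mL/well) were treated 24 h at 3.6, 7.2 and 14.4 μM. They were then trypsinized and re-seeded at 1000 cells/well, and grown about 14 days to colonies of >50 cells. Colonies were fixed in 4% formaldehyde and stained with 0.5% crystal violet. Colony number was expressed relative to untreated control, with 5-fluorouracil as reference; means ± SD, n = 3.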
# HCT-116 [7] = assay: Induction of morphological changes in human HCT116 cells assessed as cell shrinkage after 24 hrs by phase contrast microscopic analysis; assay type: functional, cell-based
# Method in brief: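 HCT-116 cells were exposed 24 h to 3.6, 7.2 and 14.4 μM, alongside an untreated control. Morphology was photographed by phase contrast microscopy at 20x.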
# PC-3 [8] = assay: Cytotoxicity against human PC3 cells assessed as growth inhibition at 50 uM after 48 hrs by SRB assay relative to control; assay type: functional; settings: PC-3, 48 h, read-out: GI; method in brief: as §1
# HCT-116 [9] = assay: Induction of apoptosis in human HCT116 cells assessed as PARP cleavage at 3.6 uM after 24 hrs by Western blot analysis; assay type: functional, cell-based
# Method in brief: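 HCT-116 cells were treated 24 h at 3.6, 7.2 and 14.4 μM. RIPA whole-cell lysates with protease/phosphatase inhibitors were BCA-quantified. Equal protein was run on 10% SDS-PAGE and transferred to PVDF, then blocked with 5% BSA/TBST for 1 h. Blots were probed with anti-PARP (1:1000) and β-actin (1:500, loading control) plus HRP secondaries. The read-out was the 89 kDa cleaved fragment.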
# HCT-116 [10] = assay: Induction of mitochondrial membrane potential loss in human HCT116 cells after 24 hrs by rhodamine123 staining based fluorescence microscopic analysis; assay type: functional, cell-based
# Method in brief: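 Cells were seeded at 1×10^6/1.5 mL/well and treated 24 h at 3.6, 7.2 and 14.4 μM, with 5-FU at 5 μM as reference. Rhodamine-123 (10 nM) was added for the final 1 h. After a PBS wash, fluorescence was imaged by microscopy.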
# PC-3 [11] = assay: Cytotoxicity against human PC3 cells assessed as growth inhibition after 48 hrs by SRB assay; assay type: functional, cell-based; settings: PC-3, 48 h; method in brief: as §2
# HCT-116 [12] = assay: Antimigratory activity against human HCT116 cells assessed as inhibition of wound closure up to 24 hrs by wound scratch assay; assay type: functional, cell-based
# Method in brief: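 HCT-116 cells were plated at 8×10^5/well and grown to 70–80% confluence, then serum-starved 24 h. The monolayer was scratched with a pipette tip and treated at 3.6, 7.2 and 14.4 μM for 24 h. Wounds were imaged at 0 and 24 h (20x). Percent wound closure was computed from wound areas relative to control; means ± SD, n = 3.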
# MCF7 [13] = assay: Cytotoxicity against human MCF7 cells assessed as growth inhibition after 48 hrs by SRB assay; assay type: functional, cell-based; settings: MCF7, 48 h; method in brief: as §2
# [14] = biological target: T1, Peroxisome proliferator-activated receptor gamma (Mus musculus, UniProt P37238); assay: Agonist activity at mouse PPARgamma expressed in 293T cells by dual luciferase reporter gene assay; assay type: cell-based
# T1 sequence (P37238 whole entry): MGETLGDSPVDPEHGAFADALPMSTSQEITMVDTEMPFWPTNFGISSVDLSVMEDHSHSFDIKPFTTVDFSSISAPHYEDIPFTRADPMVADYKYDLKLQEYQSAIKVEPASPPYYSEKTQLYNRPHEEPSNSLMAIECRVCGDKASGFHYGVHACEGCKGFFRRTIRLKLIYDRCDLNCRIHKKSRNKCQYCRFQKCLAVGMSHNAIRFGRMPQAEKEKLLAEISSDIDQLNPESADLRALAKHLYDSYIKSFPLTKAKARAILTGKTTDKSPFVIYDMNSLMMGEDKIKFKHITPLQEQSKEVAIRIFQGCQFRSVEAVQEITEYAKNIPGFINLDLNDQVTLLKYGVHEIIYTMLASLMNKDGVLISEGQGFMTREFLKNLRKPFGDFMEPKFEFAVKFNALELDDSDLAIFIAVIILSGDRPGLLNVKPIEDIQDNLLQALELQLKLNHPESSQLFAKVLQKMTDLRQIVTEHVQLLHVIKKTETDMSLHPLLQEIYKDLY
# HepG2 = assay: Cytotoxicity against human HepG2 cells; assay type: functional, cell-based
compound,measurement,setting,value
COc1ccc([C@@H]2C/C(=N/OCc3cn(-c4ccc(C(N)=O)cc4)nn3)c3cc(CC=C(C)C)c(OC)cc3O2)cc1,inhibition of growth at 50 µM,MCF7 [1],100%
same,IC50,HCT-116 [2],7.13 µM
same,inhibition of growth at 50 µM,A549 [3],100%
same,IC50,A549 [4],7.72 µM
same,inhibition of growth at 50 µM,HCT-116 [5],100%
same,Activity,HCT-116 [6],Dose-dependent effect
same,Activity,HCT-116 [7],Dose-dependent effect
same,inhibition of growth at 50 µM,PC-3 [8],100%
same,Activity,HCT-116 [9],Active
same,Activity,HCT-116 [10],Dose-dependent effect
same,IC50,PC-3 [11],16.1 µM
same,inhibition,HCT-116 [12],Dose-dependent effect
same,IC50,MCF7 [13],11.7 µM
COc1cc2c(cc1CC=C(C)C)C(=O)C[C@@H](c1ccc(OC(=O)c3ccc([N+](=O)[O-])cc3)cc1)O2,EC50,[14],430 nM
COc1cc2c(cc1CC=C(C)C)C(=O)C[C@@H](c1ccc(OC3O[C@H](CO)[C@@H](O)[C@H](O)[C@H]3O)cc1)O2 (stereo partly specified),IC50,HepG2,48.5 µM
COc1cc2c(cc1CC=C(C)C)C(=O)C[C@@H](c1ccc(OC(C)=O)cc1)O2,EC50,[14],780 nM
